In the EternaBench riboswitch data:

System: MS2 coat protein
Assay: apparent Kd, MS2 coat protein; higher = weaker binding; RNA-MaP array; FMN 200 µM where present
How it was run: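 Designs were transcribed by stalled E. coli RNA polymerase on Illumina sequencing-chip clusters. They were titrated with SNAP-549-labelled MS2 coat protein from 0.7 or 1.5 nM, doubling to 3 µM, in 100 mM Tris-HCl pH 7.5, 80 mM KCl, 4 mM MgCl2, BSA, DTT, yeast tRNA and Tween-20, without and then with constant ligand. The apparent Kd is the median of filtered per-cluster fits after normalisation of green signal to red-channel RNA signal and control-cluster median Fmax.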

[1] = designed as: OFF switch for flavin mononucleotide, no ligand
[2] = ligand present: flavin mononucleotide, designed as: OFF switch for flavin mononucleotide
[3] = designed as: ON switch for flavin mononucleotide, no ligand
[4] = ligand present: flavin mononucleotide, designed as: ON switch for flavin mononucleotide

AAGUAGUGAGGAUAUACAUGGAUAUACAUUCAUGUGGACCUACAUGAGGAUCACCCAUGUAGAAGGCACUACUA
apparent Kd [1]: 42.6 nM | apparent Kd [2]: 61.6 nM

AAGUCACAUGAGGAUCACCCAUGUCGUAAACGAUGAGGAUAUAGGAAGAAAAAAAAAAAACUAGAAGGUAUUACAA
apparent Kd [3]: 59.8 nM | apparent Kd [4]: 55.9 nM

AAGUCAGCAGGAUAUGCGAUGUUGGGCUAGGUAGCGUGACCACAUGAGGAUCACCCAUGUAGAAGGGCUGGCUA
apparent Kd [1]: 33.4 nM | apparent Kd [2]: 34.4 nM

AAGUCAGCAGGAUAUGCGAUGUUGGGCUAGGUAGCUUGACCACAUGAGGAUCACCCAUGUAGAAGGGCUGGCUA
apparent Kd [1]: 17.4 nM | apparent Kd [2]: 14 nM

AAGUCGAGUAAUAAAUAAGAUCUACAUGAGGAUCACCCAUGUAAGGAUAUGCAGUGGAAUACACUGCAGAAGGUACAUCUCGAC
apparent Kd [1]: 14 nM | apparent Kd [2]: 35 nM

AAGUCUGGACGAGGAUAUCAGUUGUAUCUAGAUUCAACAUGAGGAUCACCCAUGUUGCAAUAGGGUGAGAAGGCGUUUGGGCAA
apparent Kd [3]: 79.9 nM | apparent Kd [4]: 21.2 nM

AAGUUAUAUACAUGAGGAUCACCCAUGUCAAAGGGAGUAAUCAGAAGGUACUAUUCAAUAAUUAGUAAGGAUAUGAAUUUUUAG
apparent Kd [3]: 39.5 nM | apparent Kd [4]: 30.6 nM

AAUAAACAUGAGGAUCACCCAUGUCAGGAUAUGCGUCUAUCCUUAUACCAUAGAUACGGCAGAAGGGACUAAUA
apparent Kd [1]: 24.9 nM | apparent Kd [2]: 31 nM

AAUAAACAUGAGGAUCACCCAUGUGAGGAUAUGGUAUUAUUUGGACAGUUAUGAUAUACCAGAAGGCACAAAUA
apparent Kd [1]: 28 nM | apparent Kd [2]: 46.8 nM

AAUAAACUCACAGGAUAUAGCAUAGGUCGCGUGUACUUACAGGCGACUAUGCUAGAAGGGUGACCACAUGAGGAUCACCCAUGU
apparent Kd [3]: 887 nM | apparent Kd [4]: 188 nM

AAUAAACUCACAGGAUAUAGCAUCGACGUUGCGAACUUAGCGACGUCGAUGCUAGAAGGGUGAAAACAUGAGGAUCACCCAUGU
apparent Kd [3]: 30.9 nM | apparent Kd [4]: 13.4 nM

AAUAAGGUCACAGGAUAUACUACAUCCAAUGCGGUAGAAGGGUGACACUUACUGUGCAGACAUGAGGAUCACCCAUGUAACCAC
apparent Kd [3]: 53 nM | apparent Kd [4]: 10.4 nM

AAUAAUAAGGAGGAUAUCGUAUCGGAAACGAUACGAGAAGGUCUAACAUGAGGAUCACCCAUGUUCCUCAAAUA
apparent Kd [1]: 38.1 nM | apparent Kd [2]: 54.3 nM

AAUAAUAAGGAGGAUAUCGUAUCGGAGACGAUACGAGAAGGCUUAACAUGAGGAUCACCCAUGUUCCUCAAUAA
apparent Kd [1]: 35 nM | apparent Kd [2]: 76.7 nM

AAUACGUCAGGAUAUCUGAUGUCUAACUUCGGUUAGACAUCAGAGAAGGGACAUGAGGAUCACCCAUGUAUAAA
apparent Kd [1]: 51.1 nM | apparent Kd [2]: 44.9 nM

AAUACUUAGUAAGGAUAUACUAGCGAUUAGCUUGUAGAAGGUACAGUCUUAUGUAUAACAUGUUAACAUGAGGAUCACCCAUGU
apparent Kd [3]: 67.2 nM | apparent Kd [4]: 35.1 nM

AAUAGGUUUCCCGGUGGUUAAUACAUGAGGAUCACCCAUGUCAAGGAUAUAGCCGUAUAACCAGGUUAGAAGGUGACUAAAUGA
apparent Kd [1]: 67.5 nM | apparent Kd [2]: 120 nM

AAUAUGAGCUGGAAUAAACCUUGAACAUGAGGAUCACCCAUGUAGGAUAUCAGCACGAUAAGUGCUGAGAAGGACAACCAGCUC
apparent Kd [1]: 13.6 nM | apparent Kd [2]: 15.3 nM

AAUAUGAGCUGGAAUAACCUAGAAACAUGAGGAUCACCCAUGUAGGAUAUCAGCACGAUAAGUGCUGAGAAGGACAACCAGCUC
apparent Kd [1]: 14.3 nM | apparent Kd [2]: 15.2 nM

AAUAUGUGAGGAUAUCAGGUGUGCUAGCGUACUGGUACAUCUGAGAAGGCACAUGAGGAUCACCCAUGUAUCUU
apparent Kd [1]: 24.4 nM | apparent Kd [2]: 87.4 nM

AAUAUGUUGCAGAAGGCUAUAUUGUUGUAGUACCUCAUGACAUGAGGAUCACCCAUGUUUUUGUUGGAGGAUAUGCAAUAUAUU
apparent Kd [1]: 7.32 nM | apparent Kd [2]: 7.07 nM

AAUCCACAUGAGGAUCACCCAUGUGAGGAUAUCGUGCAGAAAAAAAAAAAAAACUGCACGAGAAGGCACAUGGA
apparent Kd [1]: 160 nM | apparent Kd [2]: 69.1 nM

AAUCCACAUGAGGAUCACCCAUGUGAGGAUAUGAUACUAUGUACUUCGGUACAUAGUAUCAGAAGGCACAAAGG
apparent Kd [1]: 54.8 nM | apparent Kd [2]: 99.6 nM

AAUCUAAUCCUUAAACAUGAGGAUCACCCAUGUAUUGGCAAGUAGGAUAUCGAUAAAUAUUUCAACGAGAAGGACUAUACAAAA
apparent Kd [1]: 21.7 nM | apparent Kd [2]: 31.7 nM

AAUGAAUUCGAGAAGGGAGAUGUGGCACUUGUUUCGAAGUUGUGAUCACUCAGGAUAUCGAAACAUGAGGAUCACCCAUGUAAA
apparent Kd [3]: 273 nM | apparent Kd [4]: 17.5 nM

AAUGCCAAUGAAGGAUAUACAAACAUGAGGAUCACCCAUGUGUCUUUCGUGUAACUGGAAUUCGGGUAGAAGGUCAUUGACAUA
apparent Kd [1]: 34.5 nM | apparent Kd [2]: 26.9 nM

AAUGGCGUCCAAGGAUAUCCUGACCGUUAACAUGAGGAUCACCCAUGUUGCCUAAAGGCGGCAUAGGAGAAGGUGGUACUCUGU
apparent Kd [3]: 73.3 nM | apparent Kd [4]: 124 nM

AAUGUUGAUGUGAGGAUAUACAUAGUUUGACCGUAGUAGAAGGCACAUGAGGAUCACCCAUGUAGAUGUUUGGU
apparent Kd [1]: 12 nM | apparent Kd [2]: 24.2 nM
